Our source for the Activity, inhibition in vivo and UI values is ChEMBL document CHEMBL1926598, “Synthesis, anti-inflammatory activity and ulcerogenic liability of novel nitric oxide donating/chalcone hybrids” (Bioorg Med Chem, 2012).

The nature of data set [1]: Induction of nitric oxide release at 0.1 mM after 1 hr in phosphate buffer at pH 7.4 by Griess assay. The data set is classed as physicochemical. The following applies: pH 7.4, 1 h, 100 µM. In short, it runs like this: (§1)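 Compound at a final 10^-4 M with 0.5 mM N-acetylcysteine in phosphate buffer pH 7.4 at 37 °C. Reaction mixture treated with Griess reagent (sulfanilamide, N-naphthylethylenediamine, phosphoric acid), 10 min at room temperature, absorbance read at 546 nm. Sodium nitrite standards (10–80 nmol/mL) used for calibration. NO reported as mol/mol, n = 4 reaction mixtures.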

Data set [2] in a line: Induction of nitric oxide release at 0.1 mM after 2 hrs in phosphate buffer at pH 7.4 by Griess assay. The following applies: pH 7.4, 2 h, 100 µM. The data set is classed as physicochemical. Summed up: as §1
(In general: Griess reagent forms a coloured azo dye with nitrite.)

Data set [3] can be described thus: Induction of nitric oxide release at 0.1 mM after 3 hrs in phosphate buffer at pH 7.4 by Griess assay. The data set is classed as physicochemical. The note with it: pH 7.4, 3 h, 100 µM. In short, it runs like this:
as §1

Data set [4] is described as follows: Induction of nitric oxide release at 0.1 mM after 4 hrs in phosphate buffer at pH 7.4 by Griess assay. The following applies: pH 7.4, 4 h, 100 µM. The data set is classed as physicochemical. Summed up: as §1
Data set [5] in a line: Induction of nitric oxide release at 0.1 mM after 5 hrs in phosphate buffer at pH 7.4 by Griess assay. The data set is classed as physicochemical. The note with it: pH 7.4, 5 h, 100 µM. Summed up: as §1
Data set [6] in a line: Induction of nitric oxide release at 0.1 mM after 6 hrs in phosphate buffer at pH 7.4 by Griess assay. It is filed as physicochemical. The following applies: pH 7.4, 6 h, 100 µM. In short, it runs like this:
as §1

Data set [7] in a line: Induction of nitric oxide release at 0.1 mM in 0.1 N HCl buffer at pH 1.0 by Griess assay. The note with it: pH 1, 100 µM. The data set is classed as physicochemical. Summed up: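 Griess procedure as at neutral pH, but in 0.1 N HCl pH 1 in place of phosphate buffer. Compound at a final 10^-4 M with N-acetylcysteine, 37 °C. Absorbance read at 546 nm against sodium nitrite standards (10–80 nmol/mL). Release expressed relative to a theoretical 1 mol NO/mol compound.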

Data set [8] concerns Rattus norvegicus. The data set is described as follows: Antiinflammatory activity in albino rat assessed as inhibition of carrageenan-induced paw edema at 100 mg/kg, po administered 30 mins prior to challenge measured after 1 hr relative to untreated control. It is filed as functional. In short, it runs like this:
(§2)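 Adult male albino rats (120–140 g), groups of four, fasted 24 h with water allowed. Test compound suspended in 0.5% w/v CMC in water, given orally at 100 mg/kg; controls received CMC alone. After 30 min, 0.1 mL of 1% carrageenan in saline injected subplantar into right hind paw, saline into left. Paw thickness measured by caliper; % inhibition = [(VR−VL)control − (VR−VL)treated]/(VR−VL)control ×100; one-way ANOVA versus control.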
Background: Carrageenan injected into the paw causes an acute inflammation.

Data set [9] deals with Rattus norvegicus. In words: Antiinflammatory activity in albino rat assessed as inhibition of carrageenan-induced paw edema at 100 mg/kg, po administered 30 mins prior to challenge measured after 2 hrs relative to untreated control. The data set is classed as functional. Summed up:
as §2

Data set [10] deals with Rattus norvegicus. The data set is described as follows: Antiinflammatory activity in albino rat assessed as inhibition of carrageenan-induced paw edema at 100 mg/kg, po administered 30 mins prior to challenge measured after 3 hrs relative to untreated control. It is filed as functional. In short, it runs like this:
as §2

Data set [11] deals with Rattus norvegicus. In words: Antiinflammatory activity in albino rat assessed as inhibition of carrageenan-induced paw edema at 100 mg/kg, po administered 30 mins prior to challenge measured after 4 hrs relative to untreated control. The data set is classed as functional. Summed up: as §2
Data set [12] relates to Rattus norvegicus. In words: Antiinflammatory activity in albino rat assessed as inhibition of carrageenan-induced paw edema at 100 mg/kg, po administered 30 mins prior to challenge measured after 5 hrs relative to untreated control. The data set is classed as functional. Summed up: as §2
The subject of data set [13] is Rattus norvegicus. In words: Antiinflammatory activity in albino rat assessed as inhibition of carrageenan-induced paw edema at 100 mg/kg, po administered 30 mins prior to challenge measured after 3 hrs relative to indomethacin. The data set is classed as functional. The arrangement: scale not given: the % may be the effect or the level left. In short, it runs like this: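 Carrageenan paw edema in male albino rats (120–140 g, n = 4, fasted 24 h), compound 100 mg/kg po in 0.5% CMC 30 min before subplantar 1% carrageenan (0.1 mL). Percent edema inhibition at the stated hour from right minus left paw thickness versus the CMC control, then expressed as a percentage of the indomethacin (100 mg/kg) response at the same time.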

Data set [14] relates to Rattus norvegicus. In words: Gastric toxicity in albino rat assessed as ulcer index at 100 mg/kg, po after 5 hrs. It is filed as organism-based. The arrangement: dose 100 mg/kg, route oral. The note with it: in vivo. Summed up: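 Rats dosed orally at 100 mg/kg in 0.5% CMC (n = 4). Stomach lesions counted and graded by area: level I <1 mm², II 1–3 mm², III >3 mm². Ulcer index = 1×(level I count) + 2×(level II) + 3×(level III). Mean ± SEM; one-way ANOVA versus control.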

A word on the inhibition in vivo: it is the change of the read-out against control, counted positive when it falls. Regarding `COc1ccc(/C=C/C(=O)c2ccc(NC(=O)CO[N+](=O)[O-])cc2)cc1`, the Activity in data set [1] stood at 0.27 mol/mol; in data set [2], 0.31 mol/mol; in data set [3] it was 0.48 mol/mol; in data set [4] it was 0.66 mol/mol; in data set [5], 0.68 mol/mol; in data set [6], 0.59 mol/mol. Moreover, the Activity result is “Not Active” in [7] and 69% in [13]. The inhibition in vivo at 100 mg/kg in data set [8] stood at 33%; in data set [9], 49%; in data set [10] it was 53%; in data set [11], 51%; in data set [12] it was 46%. Moreover, in [14], the UI amounted to 5.8.
Take `O=C(CO[N+](=O)[O-])Nc1ccc(C(=O)/C=C/c2ccc3c(c2)OCO3)cc1`: the Activity worked out at 0.39 mol/mol in data set [1]; 0.45 mol/mol in data set [2]; 0.6 mol/mol in data set [3]; 0.64 mol/mol in data set [4]; 0.73 mol/mol in data set [5]; 0.67 mol/mol in data set [6]. The Activity entry in [7] is “Not Active”; in data set [13] it was 79%. Besides, the inhibition in vivo at 100 mg/kg in data set [8] stood at 38%; in [9] it was 45%; in data set [10] it was 61%; in data set [11], 55%; in [12], 54%. For the same compound, the UI in data set [14] came to 3.
In the case of `O=C(CO[N+](=O)[O-])Nc1ccc(C(=O)/C=C/c2ccco2)cc1`, the Activity in data set [1] is 0.15 mol/mol; in data set [2], 0.28 mol/mol; in [3], 0.37 mol/mol; in [4] it was 0.59 mol/mol; in data set [5], 0.63 mol/mol; in data set [6] it was 0.59 mol/mol. Also, the Activity entry in [7] was “Not Active”; in data set [13], 61%. Also, the inhibition in vivo at 100 mg/kg was 34% in data set [8]; 36% in [9]; 48% in data set [10]; 40% in data set [11]; 39% in data set [12]. Moreover, in [14], the UI turned out to be 7.
Regarding `COc1ccc(/C=C/C(=O)c2ccc(NC(=O)C(C)O[N+](=O)[O-])cc2)cc1` (stereo unspecified), the Activity came to 0.11 mol/mol in data set [1]; 0.12 mol/mol in data set [2]; 0.37 mol/mol in data set [3]; 0.17 mol/mol in data set [4]; 0.15 mol/mol in data set [5]; 0.14 mol/mol in data set [6]. Besides, the Activity entry in data set [7] is “Not Active”; in data set [13], 65%. Further, the inhibition in vivo at 100 mg/kg came to 43% in [8]; 46% in [9]; 50% in data set [10]; 43% in data set [11]; 35% in data set [12]. The UI in data set [14] came to 8.
Take `CC(O[N+](=O)[O-])C(=O)Nc1ccc(C(=O)/C=C/c2ccc3c(c2)OCO3)cc1` (stereo unspecified): the Activity came out at 0.1 mol/mol in data set [1]; 0.14 mol/mol in [2]; 0.4 mol/mol in data set [3]; 0.28 mol/mol in data set [4]; 0.15 mol/mol in data set [5]; 0.12 mol/mol in data set [6]. The Activity result in data set [7] is “Not Active”; in [13], 77%. Further, the inhibition in vivo at 100 mg/kg is 45% in data set [8]; 40% in data set [9]; 59% in data set [10]; 54% in [11]; 53% in data set [12]. Besides, in data set [14], the UI was 4.
As for `CC(O[N+](=O)[O-])C(=O)Nc1ccc(C(=O)/C=C/c2ccco2)cc1` (stereo unspecified), the Activity in [1] is given as 0.09 mol/mol; in data set [2] it was 0.11 mol/mol; in data set [3] it was 0.38 mol/mol; in data set [4], 0.13 mol/mol; in data set [5], 0.11 mol/mol; in data set [6], 0.09 mol/mol. Also, the Activity result was “Not Active” in data set [7] and 69% in [13]. In addition, the inhibition in vivo at 100 mg/kg amounted to 41% in data set [8]; 48% in data set [9]; 54% in data set [10]; 49% in data set [11]; 49% in data set [12]. For the same compound, the UI in data set [14] was 5.7.
On to `C/C(=N/O)c1ccc(OCC(=O)Nc2ccc(C(=O)/C=C/c3ccc(Cl)cc3)cc2)cc1`, for which the Activity in data set [1] amounted to 0.13 mol/mol; in [2], 0.19 mol/mol; in data set [3], 0.22 mol/mol; in data set [4], 0.41 mol/mol; in [5], 0.37 mol/mol; in [6], 0.36 mol/mol. Besides, the Activity result is on record as “Not Active” in [7] and 85% in data set [13]. Further, the inhibition in vivo at 100 mg/kg in data set [8] was 39%; in data set [9], 54%; in [10], 66%; in data set [11], 55%; in [12], 49%. Further, the UI in data set [14] is on record as 2.2.
`COc1ccc(/C=C/C(=O)c2ccc(NC(=O)COc3ccc(/C(C)=N\O)cc3)cc2)cc1`: the Activity in data set [1] worked out at 0.11 mol/mol; in data set [2], 0.12 mol/mol; in data set [3] it was 0.14 mol/mol; in [4], 0.3 mol/mol; in [5] it was 0.16 mol/mol; in data set [6] it was 0.15 mol/mol. Moreover, the Activity result is recorded as “Not Active” in [7] and 59% in data set [13]. Also, the inhibition in vivo at 100 mg/kg in data set [8] turned out to be 33%; in data set [9] it was 41%; in data set [10] it was 46%; in data set [11], 42%; in [12], 37%. Moreover, in [14], the UI was 5.
Regarding `C/C(=N/O)c1ccc(OCC(=O)Nc2ccc(C(=O)/C=C/c3ccc4c(c3)OCO4)cc2)cc1`, the Activity in [1] worked out at 0.14 mol/mol; in [2], 0.16 mol/mol; in data set [3], 0.25 mol/mol; in data set [4], 0.31 mol/mol; in data set [5], 0.26 mol/mol; in data set [6], 0.24 mol/mol. The Activity result is given as “Not Active” in data set [7] and 77% in [13]. The inhibition in vivo at 100 mg/kg in [8] came out at 40%; in data set [9] it was 49%; in data set [10], 59%; in data set [11] it was 52%; in [12], 44%. Besides, the UI in data set [14] is given as 4.
